Experimental data published in ChEMBL document CHEMBL1123593, “2,4-diamino-6,7-dimethoxyquinazolines. 1. 2-[4-(1,4-benzodioxan-2-ylcarbonyl)piperazin-1-yl] derivatives as alpha 1-adrenoceptor antagonists and antihypertensive agents” (J Med Chem, 1987).
Calls of active or inactive are those of the source. The calls are words filed in the database; no cut-off is given here.

Assays:
[1] = test system: Rattus norvegicus; assay: Percent reduction in blood pressure in spontaneously hypertensive rats (SHR) at peroral dose of 5 mg/kg was determined after 1 hr; format: functional; conditions: route oral
How it was run: (§1)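 Single oral gavage dose of 5 mg/kg to groups of six spontaneously hypertensive rats, all with starting systolic pressure above 175 mmHg. Rats were warmed at 33 °C for 20–30 min before readings. Systolic pressure was taken by tail cuff with a variable capacitance transducer, predose and at 1, 2, 4 and 6 h. Percent reduction from predose is given. Saline-dosed controls (n = 10) were run.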

[2] = target: T1, Adrenergic receptor alpha-1 (Rattus norvegicus, UniProt P15823+P23944+P43140); assay: Compound was tested for its binding affinity for alpha-1 adrenergic receptor site by displacement of [3H]prazosin at 0.15 nM concentration
T1 sequence (P15823 whole entry): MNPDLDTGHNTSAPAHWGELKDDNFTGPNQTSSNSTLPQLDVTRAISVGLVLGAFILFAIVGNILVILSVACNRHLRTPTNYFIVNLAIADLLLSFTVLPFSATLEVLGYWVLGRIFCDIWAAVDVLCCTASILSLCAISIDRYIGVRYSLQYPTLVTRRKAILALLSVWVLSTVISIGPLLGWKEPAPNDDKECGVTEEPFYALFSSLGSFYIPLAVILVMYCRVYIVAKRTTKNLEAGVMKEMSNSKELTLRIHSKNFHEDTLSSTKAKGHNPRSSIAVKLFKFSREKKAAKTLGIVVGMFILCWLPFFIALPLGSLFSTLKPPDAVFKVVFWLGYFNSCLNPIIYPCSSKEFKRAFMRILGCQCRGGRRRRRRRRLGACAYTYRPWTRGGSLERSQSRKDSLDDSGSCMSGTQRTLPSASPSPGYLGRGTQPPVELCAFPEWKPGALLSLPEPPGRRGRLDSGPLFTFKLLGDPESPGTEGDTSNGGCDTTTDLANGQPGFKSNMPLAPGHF
T1 sequence (P23944 whole entry): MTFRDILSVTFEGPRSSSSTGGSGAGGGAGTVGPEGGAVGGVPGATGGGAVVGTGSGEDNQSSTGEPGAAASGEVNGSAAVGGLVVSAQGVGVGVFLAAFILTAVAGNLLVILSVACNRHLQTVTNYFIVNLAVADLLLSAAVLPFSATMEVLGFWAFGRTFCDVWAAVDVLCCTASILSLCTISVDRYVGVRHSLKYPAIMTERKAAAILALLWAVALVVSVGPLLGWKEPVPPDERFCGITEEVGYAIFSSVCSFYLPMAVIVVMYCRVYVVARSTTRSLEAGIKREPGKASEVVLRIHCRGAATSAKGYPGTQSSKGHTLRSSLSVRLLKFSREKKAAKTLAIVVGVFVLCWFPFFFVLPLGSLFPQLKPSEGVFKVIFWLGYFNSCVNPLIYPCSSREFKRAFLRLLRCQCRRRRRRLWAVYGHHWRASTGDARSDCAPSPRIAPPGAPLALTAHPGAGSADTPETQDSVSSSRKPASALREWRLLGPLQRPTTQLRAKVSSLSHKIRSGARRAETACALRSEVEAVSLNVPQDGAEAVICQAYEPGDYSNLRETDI
T1 sequence (P43140 whole entry): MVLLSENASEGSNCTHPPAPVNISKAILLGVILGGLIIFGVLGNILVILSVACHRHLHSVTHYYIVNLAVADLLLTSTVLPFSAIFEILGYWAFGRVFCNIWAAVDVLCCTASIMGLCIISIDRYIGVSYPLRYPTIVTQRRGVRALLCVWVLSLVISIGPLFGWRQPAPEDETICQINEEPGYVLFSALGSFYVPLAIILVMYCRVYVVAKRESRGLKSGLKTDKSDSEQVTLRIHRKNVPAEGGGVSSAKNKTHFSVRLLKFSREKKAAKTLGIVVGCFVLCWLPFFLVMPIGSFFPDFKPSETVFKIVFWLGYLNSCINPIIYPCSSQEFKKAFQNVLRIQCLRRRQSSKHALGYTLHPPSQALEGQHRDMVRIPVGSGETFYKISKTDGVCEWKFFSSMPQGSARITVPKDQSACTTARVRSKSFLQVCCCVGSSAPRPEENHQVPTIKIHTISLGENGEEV

[3] = test system: Rattus norvegicus; assay: Percent reduction in blood pressure in spontaneously hypertensive rats (SHR) at peroral dose of 5 mg/kg was determined after 6 hr; format: functional; conditions: route oral; how it was run: as §1
[4] = target: T2, Adrenergic receptor alpha-2 (Homo sapiens) (UniProt P08913+P18825+P18089); assay: Antagonist activity against prejunctional alpha-2 adrenergic receptor was measured by Kerbs super fused rabbit pulmonary artery preparations labeled with [3H]- norepinephrine; NA means no activity.; format: functional; conditions: Oryctolagus cuniculus; target entry is the homologue from another species
How it was run: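 [3H]-noradrenaline-labelled rabbit pulmonary artery, Krebs-superfused and stimulated transmurally (3 Hz, 0.05 h). Prejunctional action was read as [3H] overflow by liquid scintillation counting and plotted against compound concentration. EC40-pre, the concentration producing a 40% increase in [3H] overflow, was read from the graph. Values are averaged from two experiments, six for some.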

[5] = target: T1, Adrenergic receptor alpha-1; assay: Compound was tested for its binding affinity for alpha-1 adrenoceptor site by displacement of [3H]-prazosin at 0.15 nM concentration
[6] = target: T3, Adrenergic receptor alpha-1 (Homo sapiens) (UniProt P35348+P25100+P35368); assay: Antagonist activity against post junctional Alpha-1 adrenergic receptor was measured by Kerbs super fused rabbit pulmonary artery preparations labeled with [3H]- norepinephrine.; format: functional, tissue-based; conditions: Oryctolagus cuniculus, target entry is the homologue from another species
How it was run: (§2)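 Rabbit pulmonary artery superfused in Krebs after [3H]-noradrenaline labelling, with transmural electrical stimulation (3 Hz, 0.05 h). Postjunctional response was read as contraction on an isometric transducer. Percent antagonism was plotted against compound concentration. EC40-post, the concentration giving 40% reduction of contractile response, was read from the graph. Values are averaged from two experiments, six for some.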

[7] = target: T2, Adrenergic receptor alpha-2 (Homo sapiens); conditions: Oryctolagus cuniculus; Pulmonary artery
[8] = target: T3, Adrenergic receptor alpha-1 (Homo sapiens); assay: Antagonist activity against post junctional alpha-1 adrenergic receptor was measured by Kerbs super fused rabbit pulmonary artery preparations labeled with [3H]- norepinephrine; format: functional, tissue-based; conditions: Oryctolagus cuniculus, target entry is the homologue from another species; how it was run: as §2
[9] = target: T3, Adrenergic receptor alpha-1 (Homo sapiens); assay: Antagonist activity against post junctional alpha-1 adrenergic receptor was measured by Kerbs super fused rabbit pulmonary artery preparations labeled with [3H]- norepinephrine.; format: functional; conditions: Oryctolagus cuniculus; target entry is the homologue from another species; how it was run: as §2
[10] = target: T1, Adrenergic receptor alpha-1; assay: Compound was tested for its binding affinity for alpha-1 adrenergic receptor site by displacement of [3H]prazosin at 0.15 nM concentration; remark: listed apart in the source
[11] = target: T1, Adrenergic receptor alpha-1; assay: as above; remark: listed apart in the source

Row | Ki [2] [nM] | Compound | Reduction [3] [%] | Reduction [1] [%] | other results
1 | 2.2 | COc1cc2nc(N3CCN(C(=O)C4COc5ccccc5O4)CC3)nc(N)c2cc1OC (single isomer, unassigned; (-)) [DOXAZOSIN] |  |  | Reduction ([1]; 5 mg/kg): 12%
2 | 3.8 | COc1cc2nc(N3CCN(C(=O)C4CCOc5ccccc5O4)CC3)nc(N)c2cc1OC (configuration not stated) | 16 | 21 | 
3 | 1.1 | COc1cc2nc(N3CCN(C(=O)C4COc5ccccc5O4)CC3)nc(N)c2cc1OC (stereo in doubt; 1) [DOXAZOSIN] |  |  | Reduction ([3]; 5 mg/kg): 27%; Reduction ([1]; 5 mg/kg): 23%
4 | 2.6 | COc1cc2nc(N3CCN(C(=O)C4COc5ccccc5O4)CC3)nc(N)c2cc1OC (single isomer, unassigned; (+)) [DOXAZOSIN] |  |  | Reduction ([3]; 5 mg/kg): 24%; Reduction ([1]; 5 mg/kg): 27%
5 | 12.6 | COc1cc2nc(N3CCN(C(=O)C4COc5cc(Cl)ccc5O4)CC3)nc(N)c2cc1OC (configuration not stated) | 23 | 27 | 
6 | 1.6 | COc1cc2nc(N3CCCN(C(=O)C4COc5ccccc5O4)CC3)nc(N)c2cc1OC (configuration not stated) | 12 | 22 | 

More lines, now with the values behind:

Row | Compound | Ki [2] [nM] | Reduction [3] [%] | Reduction [1] [%] | other results
7 | COc1ccc2c(c1)OCC(C(=O)N1CCN(c3nc(N)c4cc(OC)c(OC)cc4n3)CC1)O2 (configuration not stated) |  | 23 | 34 | EC40 [4]: inactive; Ki [5]: 5.6 nM; EC40 [6]: 10 nM
8 | COc1cc2nc(N3CCN(C(=O)C4COc5cccc(C(C)C)c5O4)CC3)nc(N)c2cc1OC (configuration not stated) | 6.7 | 3 | 6 | EC40 [7]: inactive; EC40 [8]: 130 nM
9 | COc1cc2nc(N3CCN(C(=O)C4Oc5ccccc5OC4C)CC3)nc(N)c2cc1OC (cis isomer) [listing 1 of 2 here] |  |  |  | EC40 [7]: inactive; EC40 [9]: 27 nM
10 | COc1cc2nc(N3CCN(C(=O)C4COc5ccc(C(C)=O)cc5O4)CC3)nc(N)c2cc1OC (configuration not stated) | 3 | 24 | 19 | 
11 | COc1cc2nc(N3CCN(C(=O)C4Oc5ccccc5OC4C)CC3)nc(N)c2cc1OC (cis isomer) [listing 2 of 2 here] | 0.7 |  |  | Reduction ([3]; 5 mg/kg): 25%; Reduction ([1]; 5 mg/kg): 23%
12 | COc1cc2nc(N3CCN(C(=O)C4COc5cc(C)c(C)cc5O4)CC3)nc(N)c2cc1OC (configuration not stated) | 7.8 | 20 | 14 | 
13 | COc1cc2nc(N3CCN(C(=O)c4ccco4)CC3)nc(N)c2cc1OC [PRAZOSIN] |  | 29 | 33 | EC40 [9]: 4.5 nM
14 | COc1cc2nc(N3CCN(C(=O)C4COc5ccccc5O4)C(C)C3)nc(N)c2cc1OC (configuration not stated) | 6.5 | 13 | 18 | 
15 | COc1cc2nc(N3CCN(C(=O)C4Oc5ccccc5OC4C)CC3)nc(N)c2cc1OC (trans isomer) [listing 1 of 2 here] |  |  |  | EC40 [7]: inactive; EC40 [9]: 13 nM
16 | COc1cc2nc(N3CCN(C(=O)C4Oc5ccccc5OC4C)CC3)nc(N)c2cc1OC (trans isomer) [listing 2 of 2 here] | 2.1 |  |  | Reduction ([3]; 5 mg/kg): 21%; Reduction ([1]; 5 mg/kg): 21%
17 | COc1cc2nc(N3CCN(C(=O)C4COc5cccc(C)c5O4)CC3)nc(N)c2cc1OC (configuration not stated) | 3.7 | 22 | 16 | EC40 [7]: inactive; EC40 [9]: 26 nM
18 | COc1cc2nc(N3CCN(C(=O)C4COc5ccccc5O4)CC3)nc(N)c2cc1OC (single isomer, unassigned; (-)) |  |  |  | EC40 [9]: 40 nM
19 | COc1cc2nc(N3CCN(C(=O)C4(C)COc5ccccc5O4)CC3)nc(N)c2cc1OC (configuration not stated) |  | 9 | 8 | Ki [10]: 1.5 nM
20 | COc1cc2nc(N3CCN(C(=O)C4COc5cc(C(C)=O)ccc5O4)CC3)nc(N)c2cc1OC (configuration not stated) | 6.4 | 24 | 26 | 
21 | COc1cc2nc(N3CCN(C(=O)C4COc5ccccc5O4)CC3)nc(N)c2cc1OC (stereo in doubt; 1) |  |  |  | EC40 [9]: 50 nM
22 | COc1cc2nc(N3CCN(C(=O)C4COc5ccc(S(=O)(=O)N(C)C)cc5O4)CC3)nc(N)c2cc1OC (configuration not stated) | 6.5 | 8 | 10 | 
23 | COc1cc2nc(N3CCN(C(=O)C4COc5cc(Cl)c(Cl)cc5O4)CC3)nc(N)c2cc1OC (configuration not stated) | 13.3 | 9 | 6 | 
24 | COc1cc2nc(N3CCN(C(=O)C4COc5cccc(OC)c5O4)CC3)nc(N)c2cc1OC (configuration not stated) |  | 13 | 14 | Ki [11]: 2.4 nM
25 | COc1cc2nc(N3CCN(C(=O)C4COc5ccccc5O4)CC3)nc(N)c2cc1OC (single isomer, unassigned; (+)) |  |  |  | EC40 [9]: 7 nM
